Active and inactive are the calls of the source. The rule behind the calls is not given here.
How the values were obtained:
[1] = system: Staphylococcus epidermidis; assay: Phototoxicity against Staphylococcus epidermidis 1457 grown as biofilms assessed as dead cells incubated at 40 uM for 30 mins followed by irradiation with 100 J/cm'2 laser light using SYTO9 staining by confocal laser scanning microscopy; assay type: functional, organism-based
Procedure, shortened: (§1)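 Biofilms were grown 16 h at 37°C on glass coverslips, plasma-coated for S. aureus, and treated with 40 μM TBO for 30 min in the dark, then left dark or irradiated at 640 nm to 100 or 200 J/cm². They were stained with SYTO9/propidium iodide (1 μl of each stock per 3 ml PBS) for 15 min at 22°C in the dark and imaged by confocal microscopy. Red = membrane-damaged/dead, green = viable.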

[2] = system: Staphylococcus epidermidis; assay: Phototoxicity against Staphylococcus epidermidis 1457 grown as biofilms assessed as dead cells incubated at 40 uM for 30 mins in dark using SYTO9 staining by confocal laser scanning microscopy in presence of TEDTA pretreated for 1 hr; assay type: functional, organism-based
Procedure, shortened: (§2)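 Coverslip biofilms (plasma-coated for S. aureus) were pretreated with 20 mM TEDTA for 1 h and exposed to 40 μM TBO for 30 min in the dark. They were stained with SYTO9 plus propidium iodide for 15 min at 22°C in the dark and examined by confocal laser scanning microscopy for red (dead) versus green (viable) cells.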

Staphylococcus aureus [3] = assay: Phototoxicity against Staphylococcus aureus isolate LP grown as biofilms assessed as reduction in adherent bacterial count incubated at 40 uM for 30 mins followed by irradiation with 100 J/cm'2 laser light by scanning electron microscopy; assay type: functional, organism-based
Procedure, shortened: (§3)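 Biofilms were grown on Thermanox coverslips in TSB, precoated with 20% human plasma for S. aureus, and incubated with 40 μM TBO for 30 min in the dark, either unirradiated or irradiated at 100 J/cm². They were washed, fixed in 2.5% glutaraldehyde/0.1 M cacodylate pH 7.2 for 1 h at 4°C, ethanol-dehydrated, critical-point dried, and gold-coated. SEM was at ×1,000.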

[4] = system: Staphylococcus epidermidis; assay: Phototoxicity against Staphylococcus epidermidis 1457 grown as biofilms assessed as log reduction in survival fraction incubated at 40 uM for 30 mins followed by irradiation with 100 J/cm'2 laser light in presence of TEDTA pretreated for 1 hr; assay type: functional
Procedure, shortened: (§4)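 Biofilms were pretreated with 20 mM TEDTA in PBS for 1 h. They were then given 40 μM TBO, 30 min in the dark at 37°C, and 640 nm laser at 42 mW/cm² to 100 J/cm². Colony counts were made after scraping, sonication, and plating. Controls: TEDTA+TBO without light, TEDTA alone, and untreated. Survival was compared with TBO + light without TEDTA using an unpaired two-sided t test.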

Staphylococcus aureus [5] = assay: Phototoxicity against Staphylococcus aureus isolate LP grown as biofilms assessed as appearance of large cellular aggregates surrounded by extracellular matrix incubated at 40 uM for 30 mins in dark by scanning electron microscopy; assay type: functional, organism-based; procedure, shortened: as §3
[6] = system: Staphylococcus epidermidis; assay: Phototoxicity against Staphylococcus epidermidis 1457 grown as biofilms assessed as dead cells incubated at 40 uM for 30 mins followed by irradiation with 200 J/cm'2 laser light using propidium iodide staining by confocal laser scanning microscopy; assay type: functional, organism-based; procedure, shortened: as §1
[7] = system: Staphylococcus epidermidis; assay: Phototoxicity against Staphylococcus epidermidis 1457 grown as biofilms assessed as decrease in survival incubated at 40 uM followed by irradiation with 1 to 200 J/cm2 laser light; assay type: functional, organism-based
Procedure, shortened: (§5)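 Biofilms were grown 16 h at 37°C in TSB + 0.25% glucose, with plasma-coated wells for S. aureus. They were then incubated with TBO (10–80 μM tested) in the dark for 30 min at 37°C and irradiated with a 640 nm diode laser, 1-cm spot, 42 mW/cm², at varied light doses. Cells were scraped, sonicated, serially diluted, and plated. Surviving fraction is CFU (TBO + light)/CFU (TBO alone). Duplicate biofilms, three experiments.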

Staphylococcus aureus [8] = assay: Phototoxicity against Staphylococcus aureus isolate LP grown as biofilms assessed as dead cells incubated at 40 uM for 30 mins in dark using SYTO9 staining by confocal laser scanning microscopy in presence of TEDTA pretreated for 1 hr; assay type: functional, organism-based; procedure, shortened: as §2
Staphylococcus aureus [9] = assay: Phototoxicity against Staphylococcus aureus isolate LP grown as biofilms assessed as reduction in adherent bacterial count incubated at 40 uM for 30 mins followed by irradiation with 100 J/cm'2 laser light by scanning electron microscopy in presence of TEDTA pretreated for 1 hr; assay type: functional, organism-based
Procedure, shortened: (§6)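 Thermanox coverslip biofilms (plasma-precoated for S. aureus) were pretreated with 20 mM TEDTA for 1 h, given 40 μM TBO for 30 min in the dark, and irradiated at 100 J/cm². They were then fixed in glutaraldehyde/cacodylate, dehydrated in graded ethanol, critical-point dried, gold-coated, and imaged by SEM at ×1,000.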

Staphylococcus aureus [10] = assay: Phototoxicity against Staphylococcus aureus isolate LP grown as biofilms assessed as dead cells incubated at 40 uM for 30 mins followed by irradiation with 200 J/cm'2 laser light using propidium iodide staining by confocal laser scanning microscopy; assay type: functional, organism-based; procedure, shortened: as §1
[11] = system: Staphylococcus epidermidis; assay: Phototoxicity against Staphylococcus epidermidis 1457 grown as biofilms incubated at > 40 uM followed by irradiation with 1 to 200 J/cm2 laser light; assay type: functional, organism-based; procedure, shortened: as §5
[12] = Ratio of phototoxicity against Staphylococcus aureus isolate LP grown as biofilms to phototoxicity against Staphylococcus epidermidis 1457; assay type: functional
Procedure, shortened: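 Cell survival for each species was derived as CFU (TBO + light)/CFU (TBO alone) after biofilms were incubated with 40 μM TBO for 30 min in the dark and irradiated with a 640 nm diode laser at 42 mW/cm², compared at 25 J/cm². Unpaired two-sided t test.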

Staphylococcus aureus [13] = assay: Increase in phototoxicity against Staphylococcus aureus isolate LP grown as biofilms incubated at 40 uM for 30 mins followed by irradiation with 100 J/cm'2 laser light in presence of TEDTA pretreated for 1 hr; assay type: functional, organism-based; procedure, shortened: as §4
Staphylococcus aureus [14] = assay: Phototoxicity against Staphylococcus aureus isolate LP grown as biofilms assessed as decrease in survival incubated at 40 uM followed by irradiation with 1 to 200J/cm2 laser light; assay type: functional, organism-based; procedure, shortened: as §5
[15] = system: Staphylococcus epidermidis; assay: Phototoxicity against Staphylococcus epidermidis 1457 grown as biofilms assessed as reduction in adherent bacterial count incubated at 40 uM for 30 mins followed by irradiation with 100 J/cm'2 laser light by scanning electron microscopy; assay type: functional, organism-based; procedure, shortened: as §3
Staphylococcus aureus [16] = assay: Phototoxicity against Staphylococcus aureus isolate LP grown as biofilms assessed as dead cells incubated at 40 uM for 30 mins followed by irradiation with 100 J/cm'2 laser light using SYTO9 staining by confocal laser scanning microscopy; assay type: functional, organism-based; procedure, shortened: as §1
Staphylococcus aureus [17] = assay: Phototoxicity against Staphylococcus aureus isolate LP grown as biofilms incubated at > 40 uM followed by irradiation with 1 to 200 J/cm2 laser light; assay type: functional, organism-based; procedure, shortened: as §5
[18] = system: Staphylococcus epidermidis; assay: Phototoxicity against Staphylococcus epidermidis 1457 grown as biofilms assessed as dead cells incubated at 40 uM for 30 mins in dark using SYTO9 staining by confocal laser scanning microscopy; assay type: functional, organism-based; procedure, shortened: as §1
Staphylococcus aureus [19] = assay: Antimicrobial activity against Staphylococcus aureus isolate LP grown as biofilms at 40 uM incubated in dark for 30 mins; assay type: functional, organism-based
Procedure, shortened: (§7)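 Biofilms grown 16 h at 37°C in polystyrene wells from overnight TSB cultures diluted in TSB + 0.25% glucose (S. epidermidis 1:200, S. aureus 1:50, S. aureus wells precoated with 20% human plasma). TBO in PBS added, kept dark 30 min at 37°C, no light. Biofilms scraped, sonicated, vortexed, and plated on TSB agar. CFU counted after 24 h at 37°C in the dark and compared with PBS-only controls.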

[20] = system: Staphylococcus epidermidis; assay: Antimicrobial activity against Staphylococcus epidermidis 1457 grown as biofilms at 40 uM incubated in dark for 30 mins; assay type: functional, organism-based; procedure, shortened: as §7
[21] = system: Staphylococcus epidermidis; assay: Phototoxicity against Staphylococcus epidermidis 1457 grown as biofilms assessed as reduction in adherent bacterial count incubated at 40 uM for 30 mins followed by irradiation with 100 J/cm'2 laser light by scanning electron microscopy in presence of TEDTA pretreated for 1 hr; assay type: functional, organism-based; procedure, shortened: as §6
Staphylococcus aureus [22] = assay: Phototoxicity against Staphylococcus aureus isolate LP grown as biofilms assessed as dead cells incubated at 40 uM for 30 mins in dark using SYTO9 staining by confocal laser scanning microscopy; assay type: functional, organism-based; procedure, shortened: as §1
[23] = system: Staphylococcus epidermidis; assay: Phototoxicity against Staphylococcus epidermidis 1457 grown as biofilms assessed as appearance of large cellular aggregates surrounded by extracellular matrix incubated at 40 uM for 30 mins in dark by scanning electron microscopy; assay type: functional, organism-based; procedure, shortened: as §3

SMILES: Cc1cc2nc3ccc(N(C)C)cc3[s+]c2cc1N.[Cl-] [TOLONIUM CHLORIDE]
- Activity [1]: inactive
- Activity [2]: Active
- Activity (Staphylococcus aureus [3]): Active
- Activity [4]: 1
- Activity (Staphylococcus aureus [5]): Active
- Activity [6]: Active
- Activity [7]: Active
- Activity (Staphylococcus aureus [8]): Active
- Activity (Staphylococcus aureus [9]): Active
- Activity (Staphylococcus aureus [10]): Active
- Activity [11]: Active
- Ratio [12]: 10
- Activity (Staphylococcus aureus [13]): inactive
- Activity (Staphylococcus aureus [14]): Active
- Activity [15]: Active
- Activity (Staphylococcus aureus [16]): inactive
- Activity (Staphylococcus aureus [17]): Active
- Activity [18]: inactive
- Activity (Staphylococcus aureus [19]): inactive
- Activity [20]: inactive
- Activity [21]: Active
- Activity (Staphylococcus aureus [22]): inactive
- Activity [23]: Active
